Runt-SMMHC FRET – inhibitors of human RUNX1 Runt domain binding to CBFb-SMMHC; AID 1434; Cerulean-Runt/Venus-CBFb-SMMHC FRET ratio 530/480, 1 h; actives 0.74% (n = 220,000); inhibition, % at 20 µM; Q01196+Q13951;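 active = mean inhibition across duplicate retests at 20 µM reaching about 50%, limit read from the data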;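 note: 0% = DMSO wells and 100% = wells with excess untagged CBFb-SMMHC; inhibitors lower the FRET ratio by blocking Runt binding to CBFb-SMMHC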
Runt-CBFb FRET – blocks binding of human RUNX1 Runt domain to CBFb; Q01196+Q13951; Cerulean-Runt/Venus-CBFb FRET ratio 530/480, 1 h; inhibition, % at 20 µM; actives 0.46% (n = 220,000); AID 1496;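 active = inhibition over about 50% at 20 µM in the single-dose screen, limit read from the data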;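 note: 0% = DMSO wells and 100% = excess unlabeled CBFb competitor control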
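System: Cerulean-labeled Runt domain protein | Quantity: 100 nM of each labeled protein | Schedule: 1 h compound exposure, room temperature | Detection: Fluorescence energy transfer, 422 nm excitation, 530/480 nm emission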
RanGTP-Impb inh – inhibitors of RanGTP-importin-beta interaction, primary screen, biochemical, FRET, CFP-Ran, YFP-importin-beta, homogeneous; cell-free CFP-Ran/YFP-importin-beta FRET ratio; inhibition, % (test concentration not listed); actives 1.1% (n = 300,000); AID 2216;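 active = more than half of the replicate wells show a fall in the fluorescence ratio signal beyond about 16%, limit read from the data, passing the limit was not always enough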;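 note: 0% = DMSO wells and 100% = Ran loaded with GDP instead of GTP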
Hck Nef HTS – blocks Nef-activated human Hck kinase; inhibition, % at 20 µM; P08631; Recombinant Hck-YEEI plus Nef, Z-Lyte FRET kinase assay; actives 0.68% (n = 220,000); AID 463187;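 active = Hck-Nef kinase inhibition above about 50%, limit read from the data; inactive = inhibition below that limit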;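 note: 0% = DMSO with Hck plus Nef and 100% = Hck alone without Nef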
Hck-Nef confirm – Hck-Nef kinase inhibition, confirmation. shares compounds with Hck Nef HTS. Recombinant Hck-YEEI:Nef, Z-Lyte FRET kinase assay. calls only at 10 µM. actives 28% (n = 1,300);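 active = average inhibition of at least 50%, with Z-scores no higher than 3 in both the phospho-tyrosine peptide and fluorescence counterscreens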
Starred values were filed as active, the others as inactive; i = inactive; x = not tested or not shown. Hits are enriched below; roughly 1.7% of the tested compounds scored in any of these assays.

SMILES	Runt-SMMHC FRET	Runt-CBFb FRET	RanGTP-Impb inh	Hck Nef HTS	Hck-Nef confirm
C1CCCN(C2CCNCC2)CC1	x	x	0	x	x
CCCCCCCCN=Cc1c(O)[nH]c(=O)[nH]c1=O	-5	1	0	2	x
C=CCNC(=S)/N=C/c1c(O)[nH]c(=O)[nH]c1=O	-6	2	-1	83*	i
Cc1ccc(NC(=O)CCNC(=O)N2C[C@H]3C[C@@H](C2)c2cccc(=O)n2C3)c(C)c1	x	x	-2	x	x
O=C(O)Cn1cc(/C=C2\C(=O)NC(=O)N(Cc3ccco3)C2=O)c2ccccc21	-9	19	-2	74*	i
FC(F)(F)c1ccc2c(c1)NP(=S)(N1CCOCC1)c1nccn1-2 (stereo unspecified)	-1	0	3	-1	x
NC(=S)/N=C/c1c(O)[nH]c(=O)[nH]c1=O	3	4	4	63*	i
Cc1cc(NCCN)nc2ccccc12	-5	2	-2	6	x

Screening data deposited in PubChem BioAssay by several laboratories.
